Reference: ChEMBL document CHEMBL1123337, “Synthesis and antiinflammatory/analgesic activities of 11H-dibenzo[b, e,][1,4]dioxepinacetic acids” (J Med Chem, 1986)

Tests used:
Format in all cases: functional
Rattus norvegicus [1] = experiment: Antiinflammatory activity was evaluated by the inhibition of rat carrageenan foot edema (CFE) assay at the dose of 10 mg/kg
How it was run: (§1)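 Rats, six per dose. Oral dosing 1 h before carrageenan injection, as a suspension in 0.25% (w/v) agar in water, 3.0 mL per animal. Hindpaw volume read by mercury displacement just after injection and 3 h later. Percent inhibition of mean swelling relative to vehicle controls; unpaired Student's t test.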

Rattus norvegicus [2] = experiment: Antiinflammatory activity was evaluated by the inhibition of rat carrageenan foot edema (CFE) assay at the dose of 1 mg/kg; how it was run: as §1
Rattus norvegicus [3] = experiment: Gastric haemorrhage at the dose of 30 mg/kg expressed as the number of rats with lesions per 6 number of rats (lesions per animal=1.7)
How it was run: (§2)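 Male Sprague-Dawley rats, 120–200 g, six per group, weight-sorted and fasted overnight. Given orally as a suspension in 0.5% methocal. Killed by CO2 4 h later. Stomachs everted and washed, and mucosal lesions counted visually under 3× magnification. Scored as rats with lesions per total, with lesions per animal.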

Rattus norvegicus [4] = experiment: Antiinflammatory activity was evaluated by the inhibition of rat carrageenan foot edema (CFE) assay at the dose of 3 mg/kg; how it was run: as §1
Rattus norvegicus [5] = experiment: Gastric haemorrhage at the dose of 10 mg/kg expressed as the number of rats with lesions per 6 number of rats; how it was run: as §2
Rattus norvegicus [6] = experiment: Gastric haemorrhage at the dose of 10 mg/kg expressed as the number of rats with lesions per 6 number of rats (lesions per animal=4.2); how it was run: as §2
Mus musculus [7] = experiment: Analgesic activity determined by its ability to inhibit phenylbenzoquinone (PBQ, ip) induced abdominal writhing at dose of 10 mg/kg; details: Abdomen
How it was run: (§3)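 Male CD mice, 18–22 g, groups of 10, fasted overnight. Dosed orally in 1% methylcellulose 60 min before ip phenylbenzoquinone (2 mg/kg, 0.02% aqueous). Writhes (abdominal contractions, lordosis, hindlimb extension) counted over 10 min, starting 5 min after PBQ. Group means and standard errors taken; percent inhibition calculated against vehicle controls.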

Mus musculus [8] = experiment: Analgesic activity determined by its ability to inhibit phenylbenzoquinone (PBQ, ip) induced abdominal writhing at dose of 3 mg/kg; details: Abdomen; how it was run: as §3
Mus musculus [9] = experiment: Analgesic activity determined by its ability to inhibit phenylbenzoquinone (PBQ, ip) induced abdominal writhing at dose of 30 mg/kg; details: Abdomen; how it was run: as §3
Rattus norvegicus [10] = experiment: Gastric haemorrhage at the dose of 30 mg/kg expressed as the number of rats with lesions per 6 number of rats; how it was run: as §2
Rattus norvegicus [11] = experiment: Compound was evaluated for the effective dose required for the inhibition of rat carrageenan foot edema (CFE) assay

Structure (SMILES) | inhibition in vivo at 10 mg/kg (Rattus norvegicus [1]) | inhibition in vivo at 1 mg/kg (Rattus norvegicus [2]) | inhibition in vivo at 3 mg/kg (Rattus norvegicus [4]) | inhibition in vivo at 30 mg/kg (Mus musculus [9]) | further results
COC(=O)C(C)c1ccc2c(c1)Oc1ccccc1CO2 (stereo not drawn) | 56% | 23% | 32% | – | No. of rats with lesions (Rattus norvegicus [3]): 5; No. of rats with lesions (Rattus norvegicus [5]): 0
O=C(O)Cc1ccc2c(c1)Oc1ccccc1OC2 | 5% | – | 6% | – | –
CC(CO)c1ccc2c(c1)Oc1ccccc1CO2 (stereo not drawn) | 45% | 9% | 19% | – | –
CC(C(=O)O)c1ccc2c(c1)Oc1ccccc1CO2 (stereo not drawn) | 42% | 21% | 27% | 91% | No. of rats with lesions (Rattus norvegicus [6]): 5; inhibition in vivo at 10 mg/kg (Mus musculus [7]): 70%; inhibition in vivo at 3 mg/kg (Mus musculus [8]): 38%; No. of rats with lesions (Rattus norvegicus [10]): 6
O=C(O)Cc1ccc2c(c1)Oc1ccccc1CO2 | 40% | 24% | 10% | 26% | –
CC(=O)Nc1ccc2c(c1)COc1ccc(CC(=O)O)cc1O2 | 23% | 35% | 16% | -55% | –
Cc1cc(CC(=O)O)n(C)c1C(=O)c1ccc(Cl)cc1 [ZOMEPIRAC] | – | 61% | 82% | 91% | –
COc1ccc2c(c1)c(CC(=O)O)c(C)n2C(=O)c1ccc(Cl)cc1 [INDOMETHACIN] | 67% | 33% | 56% | – | –
O=C(O)Cc1ccc2c(c1)COc1ccccc1O2 | 16% | 12% | 9% | 37% | –
CCC(=O)OC(C)OC(=O)C(C)c1ccc2c(c1)Oc1ccccc1CO2 (stereo not drawn) | 12% | 6% | 15% | – | –
O=C(O)Cc1ccc2c(c1)OCc1ccccc1O2 | 49% | 28% | 53% | – | –
O=C(O)Cc1ccc2c(c1)Oc1cc(Cl)ccc1CO2 | 5% | 11% | 19% | 26% | –
CC(=O)NCCOC(=O)C(C)c1ccc2c(c1)Oc1ccccc1CO2 (stereo not drawn) | 28% | 7% | 15% | – | –
CC(C(=O)O)c1ccc2c(c1)OCc1ccccc1O2 (stereo not drawn) | 43% | 43% | 45% | 70% | –
O=C(O)Cc1ccc2c(c1)OCc1ccccc1C2=O [OXEPINAC] | – | – | – | – | ED50 (Rattus norvegicus [11]): 3.7 mg/kg
O=C(O)Cc1ccc2c(c1)Oc1ccc(Cl)cc1CO2 | 28% | 21% | 23% | 82% | –
